Measured values published in ChEMBL document CHEMBL1129651, “3-Phenyl-substituted imidazo[1,5-alpha]quinoxalin-4-ones and imidazo[1,5-alpha]quinoxaline ureas that have high affinity at the GABAA/benzodiazepine receptor complex” (J Med Chem, 1996).

Key:
[1] = target: GABA A receptor alpha-3/beta-2/gamma-2 (Rattus norvegicus) (UniProt P18508+P20236+P63138); assay: In vitro efficacy as change in chloride current against GABA-A alpha-3-beta-2-gamma-2 subunit expression; format: functional
[2] = tested on: Rattus norvegicus; assay: Ability to antagonize metrazole-induced seizures (clonic and tonic) in rats after intraperitoneal injection; conditions: ip
[3] = target: GABA-A receptor; anion channel; assay: Binding affinity against benzodiazepine receptor (BzR) in rat cortical membranes determined by competition experiments with radiolabeled [3H]flunitrazepam (Fnz); format: cell membranes
[4] = target: GABA-A receptor; anion channel (Rattus norvegicus) (UniProt O09028+P15431+P18506+P18508+P19969+P20236+P23574+P23576+P28471+P28473+P30191+P62813+P63079+P63138+Q91ZM7+Q9ES14)
[5] = species: Mus musculus; assay: Antagonism of benzodiazepine traction in mice; format: functional
How it was run: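 Male CF-1 mice given triazolam 1 mg/kg ip together with test compound ip, starting at 100 mg/kg, in 0.25% aqueous methyl cellulose. Dose-response run on 0.5 log scale. Loss of traction scored 15 min later. Absence of the expected loss marks antagonism. ED50 taken from lower doses.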

[6] = species: Mus musculus; assay: Compound was tested for ethanol potentiation expressed as the loss of traction response (muscle relaxation); format: functional
How it was run: (§1)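 Male CF-1 mice given 50% aqueous ethanol orally (7.5 mL/kg) plus test compound sc in 0.25% aqueous methyl cellulose (10 mL/kg). Tested 30 min later. Traction: hindlimb placed on wire within 10 s when suspended by forepaws. Righting: rolls onto feet within 10 s when released on its back. Six mice per dose; ED50s determined.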

[7] = species: Mus musculus; assay: Acute electroshock physical dependence activity (drug MA50/V122 MA50); format: functional
How it was run: (§2)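 Male CF-1 mice, 10/group, dosed sc twice daily for 3 days (0800, then 2 times that dose at 1600). Flumazenil 2.5 mg/kg iv in 5% aqueous N,N-dimethylacetamide given 24 h after the last dose. 5 min later electroshock seizure threshold estimated by up-down method (0.05 log steps; transpinnal 0.6 ms pulses, 100 Hz, 0.2 s). Comparison is against a saline-treated, flumazenil-injected control group.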

[8] = species: Mus musculus; assay: Compound was tested for ethanol potentiation expressed as loss of righting reflex (anesthesia); format: functional; how it was run: as §1
[9] = species: Mus musculus; assay: Compound was tested for Acute electroshock physical dependence activity (drug MA50/V122 MA50); No significant activity; format: functional; how it was run: as §2

Compound	Cl - current change [1]	ED50 [2] [mg/kg]	Ki [3] [nM]	TBPS shift [4]	ED50 [5] [mg/kg]	ED50 [6] [mg/kg]	Activity [7]	ED50 [8] [mg/kg]	Activity [9]
CC(C)n1c(=O)c2c(-c3cccc(C(F)(F)F)c3)ncn2c2ccccc21	0.03	> 50	188	0.45	–	–	–	–	–
COc1ccccc1-c1ncn2c1c(=O)n(C(C)C)c1ccccc12	–	–	> 10000	–	–	–	–	–	–
CC(C)n1c(=O)c2c(-c3cccc(F)c3)ncn2c2ccccc21	–	> 50	480	0.31	–	–	–	–	–
COC(=O)N1Cc2c(-c3ccc(F)cc3)ncn2-c2ccccc21	–	> 50	47.2	0.53	–	–	–	–	–
CC1CN(C(=O)N2Cc3c(-c4ccc(F)cc4)ncn3-c3cccc(Cl)c32)CC(C)N1 (stereo unspecified)	–	1.8	33.4	0.31	> 30	–	–	–	–
O=C(N1CCCC1)N1Cc2c(-c3ccc(F)cc3)ncn2-c2ccccc21	–	14.8	0.97	0.64	> 30	0.34	0.88	> 30	–
O=C(N1CCOCC1)N1Cc2c(-c3ccc(F)cc3)ncn2-c2ccc(Cl)cc21	–	0.76	15.2	1.05	> 30	11	0.62	27	–
COc1ccc(-c2ncn3c2c(=O)n(C(C)C)c2c(C)cccc23)cc1	1.3	3.1	49.7	0.92	–	–	–	–	–
Cc1ccc(-c2ncn3c2CN(C(=O)N(C)C)c2ccccc2-3)cc1	–	4.4	11.1	–	–	–	0.87	–	–
O=C(N1CCOCC1)N1Cc2c(-c3ccc(F)cc3)ncn2-c2ccccc21	–	0.3	1.61	0.54	–	–	0.67	–	–
Cc1ccc(-c2ncn3c2C(C)(C)N(C(=O)N(C)C)c2ccccc2-3)cc1	–	> 50	334	0.71	–	–	–	–	–
CC(C)n1c(=O)c2c(-c3ccc(F)cc3)ncn2c2ccc(Cl)cc21	0.03	> 50	1690	0.14	–	–	–	–	–
CC(C)(C)NC(=O)N1Cc2c(-c3ccc(F)cc3)ncn2-c2ccccc21	–	> 50	283	1.02	–	–	–	–	–
Cc1ccc(-c2ncn3c2CN(C(=O)N2CCCC2)c2ccccc2-3)cc1	–	–	1.54	1.19	–	–	–	–	–
O=C(N1CCCCC1)N1Cc2c(-c3ccccc3)ncn2-c2ccccc21	–	4.5	1.65	0.52	> 30	0.5	0.82	> 30	–
CC(C)n1c(=O)c2c(-c3ccccc3)ncn2c2ccccc21	–	> 50	38.5	0.31	–	–	–	–	–
O=C(N1CCCC1)N1Cc2c(-c3ccccc3)ncn2-c2ccccc21	–	–	–	0.69	–	–	–	–	–
O=C(N1CCOCC1)N1Cc2c(-c3ccc(F)cc3)ncn2-c2ccc(F)cc21	–	0.14	2.16	0.7	> 30	5	0.7	17	–
CC1CN(C(=O)N2Cc3c(-c4ccc(F)cc4)ncn3-c3ccc(F)cc32)CC(C)N1 (stereo unspecified)	–	0.5	2.49	0.72	> 30	–	–	–	–
CC(C)n1c(=O)c2c(-c3noc(C4CC4)n3)ncn2c2ccccc21 [PANADIPLON]	–	1.6	–	–	1.7	6.6	–	> 30	0.95
O=C(c1ccccc1F)N1Cc2c(-c3ccc(F)cc3)ncn2-c2ccccc21	–	–	42.4	0.84	–	–	–	–	–
CC(C)n1c(=O)c2c(-c3ccc(F)cc3)ncn2c2ccccc21	0.45	30	115	0.58	> 30	14	–	> 30	1
CN(C)C(=O)N1Cc2c(-c3ccccc3)ncn2-c2ccccc21	–	–	3.41	0.4	–	–	–	–	–
CC(C)n1c(=O)c2c(-c3ccc(Cl)cc3)ncn2c2ccccc21	–	> 50	–	0.74	–	–	–	–	–
CCNC(=O)N1Cc2c(-c3ccc(F)cc3)ncn2-c2ccccc21	–	> 50	48.6	0.42	–	–	–	–	–
